29 compounds from ChEMBL document CHEMBL2046414, “Design and optimization of novel (2S,4S,5S)-5-amino-6-(2,2-dimethyl-5-oxo-4-phenylpiperazin-1-yl)-4-hydroxy-2-isopropylhexanamides as renin inhibitors” (Bioorg Med Chem Lett, 2012) can be followed below.

In data set [1] the target is T1, Renin (Homo sapiens, UniProt P00797).
T1 sequence (P00797 whole entry): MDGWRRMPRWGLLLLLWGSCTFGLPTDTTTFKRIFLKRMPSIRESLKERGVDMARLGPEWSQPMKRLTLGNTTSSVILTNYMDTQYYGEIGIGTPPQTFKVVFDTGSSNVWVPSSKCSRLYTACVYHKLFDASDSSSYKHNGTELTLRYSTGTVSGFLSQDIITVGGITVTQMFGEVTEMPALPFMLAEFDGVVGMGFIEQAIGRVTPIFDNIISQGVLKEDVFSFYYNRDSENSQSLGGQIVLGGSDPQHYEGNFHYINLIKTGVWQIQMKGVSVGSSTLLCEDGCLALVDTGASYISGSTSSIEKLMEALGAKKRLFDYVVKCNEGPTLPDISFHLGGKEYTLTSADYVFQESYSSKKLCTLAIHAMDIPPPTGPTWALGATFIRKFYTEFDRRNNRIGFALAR
Nature of the data set: Inhibition of human purified renin.

Data set [2] concerns the target T2, Renin (Macaca fascicularis, UniProt Q6DLS0).
T2 sequence (Q6DLS0 whole entry): T1 sequence (P00797 whole entry) with T68A, I214L, S235A
The experiment in a line: Inhibition of renin in cynomolgus monkey plasma.

Data set [3] is described as follows: Metabolic stability in cynomolgus monkey liver microsomes assessed as compound remaining at 1 uM incubated with NADPH generating system measured after 30 mins. It is filed as ADME, Macaca fascicularis, Microsome. As to conditions: read-out: Stability. The method, boiled down:
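Monkey liver microsome stability, high-throughput in-house format: compound incubated at […] with an NADPH-generating system and 0.5 mg/mL microsomal protein at 37 °C.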
In general terms: Liver microsomes are a subcellular fraction often used to study metabolism.

Data set [4] is described as follows: Oral bioavailability in cynomolgus monkey at 10 mg/kg. Type of data set: ADME, organism-based, Macaca fascicularis. To be noted: in vivo.
Data set [5] in a line: Cmax in cynomolgus monkey at 10 mg/kg, po. As to conditions: in vivo. Set-up: dose 10 mg/kg, route oral. It is filed as ADME, organism-based, Macaca fascicularis.
A short description of data set [6]: Clearance in cynomolgus monkey at 1 mg/kg, iv. It is filed as ADME, organism-based, Macaca fascicularis. On the set-up: dose 1 mg/kg, route intravenous. As to conditions: in vivo.
Data set [7] is described as follows: Volume of distribution at steady state in cynomolgus monkey at 1 mg/kg, iv. Type of data set: ADME, organism-based, Macaca fascicularis. On the set-up: dose 1 mg/kg, route intravenous. To be noted: in vivo, read-out: Vdss.
Data set [8] is described as follows: Half life in cynomolgus monkey at 1 mg/kg, iv. Type of data set: ADME, organism-based, Macaca fascicularis. On the set-up: dose 1 mg/kg, route intravenous. To be noted: in vivo.
The nature of data set [9]: AUC (0 to 24 hrs) in cynomolgus monkey at 10 mg/kg, po. As to conditions: plasma.

SMILES strings stand for the structures. Changes are numbered by the printed parent chain.

Take `COCOc1ccccc1N1CC(C)(C)N(C[C@H](N)[C@@H](O)C[C@H](C(=O)NCC(C)(C)C(N)=O)C(C)C)CC1=O`: the concentration for half-maximal inhibition (IC50) is 1.4 nM on Renin [1] and 6.4 nM against Renin [2].
The like results for `COCCCOc1ccccc1N1CC(C)(C)N(C[C@H](N)[C@@H](O)C[C@H](C(=O)NCC(C)(C)C(N)=O)C(C)C)CC1=O` were, in that order, 1.2 nM and 5.3 nM.
The corresponding values for `COCCOc1ccccc1N1CC(C)(C)N(C[C@H](N)[C@@H](O)C[C@H](C(=O)NCC(C)(C)C(N)=O)C(C)C)CC1=O` are 1.7 nM and 9.8 nM.
With `COc1ccccc1N1CC(C)(C)N(C[C@H](N)[C@@H](O)C[C@H](C(=O)NCC(C)(C)C(N)=O)C(C)C)CC1=O`, the IC50 on Renin [1] was found to be 1.9 nM; on Renin [2], 19 nM.
As for `CC(C)[C@H](C[C@H](O)[C@@H](N)CN1CC(=O)N(c2ccccc2)CC1(C)C)C(=O)NCC(C)(C)C(N)=O`, the IC50 against Renin [1] came to 3.1 nM; against Renin [2] it was 49 nM.
The corresponding values for `CC(C)[C@H](C[C@H](O)[C@@H](N)CN1CC(=O)N(c2ccccc2F)CC1(C)C)C(=O)NCC(C)(C)C(N)=O` are 2.2 nM and 30 nM.
The like results for `Cc1ccccc1N1CC(C)(C)N(C[C@H](N)[C@@H](O)C[C@H](C(=O)NCC(C)(C)C(N)=O)C(C)C)CC1=O` were, in that order, 1.7 nM and 24 nM.
`CC(C)[C@H](C[C@H](O)[C@@H](N)CN1CC(=O)N(c2ccccc2Cl)CC1(C)C)C(=O)NCC(C)(C)C(N)=O`: the half-maximal inhibitory concentration (IC50) against Renin [2] was 7 nM.
For `COc1cccc(N2CC(C)(C)N(C[C@H](N)[C@@H](O)C[C@H](C(=O)NCC(C)(C)C(N)=O)C(C)C)CC2=O)c1`, the IC50 was determined as 4.2 nM on Renin [1] and 58 nM at Renin [2].
The like results for `CC(C)[C@H](C[C@H](O)[C@@H](N)CN1CC(=O)N(c2cccc(F)c2)CC1(C)C)C(=O)NCC(C)(C)C(N)=O` were, in that order, 3 nM and 23 nM.
For `CC(C)[C@H](C[C@H](O)[C@@H](N)CN1CC(=O)N(c2cccc(Cl)c2)CC1(C)C)C(=O)NCC(C)(C)C(N)=O`, the IC50 against Renin [1] amounted to 2.1 nM; at Renin [2] it was 25 nM.
The corresponding values for `CC(C)[C@H](C[C@H](O)[C@@H](N)CN1CC(=O)N(c2cccc(F)c2F)CC1(C)C)C(=O)NCC(C)(C)C(N)=O` are 2 nM and 11 nM.
The like results for `CC(C)[C@H](C[C@H](O)[C@@H](N)CN1CC(=O)N(c2cc(F)ccc2F)CC1(C)C)C(=O)NCC(C)(C)C(N)=O` were, in that order, 2 nM and 30 nM.
The like results for `CC(C)[C@H](C[C@H](O)[C@@H](N)CN1CC(=O)N(c2c(F)cccc2F)CC1(C)C)C(=O)NCC(C)(C)C(N)=O` were, in that order, 2.4 nM and 12 nM.
In the case of `CC(C)[C@H](C[C@H](O)[C@@H](N)CN1CC(=O)N(c2cc(F)cc(F)c2)CC1(C)C)C(=O)NCC(C)(C)C(N)=O`, the IC50 at Renin [1] was determined as 5.5 nM; against Renin [2] it was 90 nM.
The corresponding values for `CC(C)[C@H](C[C@H](O)[C@@H](N)CN1CC(=O)N(c2cc(F)ccc2Cl)CC1(C)C)C(=O)NCC(C)(C)C(N)=O` are 2.1 nM and 7 nM.
The like results for `CC(C)[C@H](C[C@H](O)[C@@H](N)CN1CC(=O)N(c2cc(Cl)ccc2Cl)CC1(C)C)C(=O)NCC(C)(C)C(N)=O` were, in that order, 2.1 nM and 28 nM.
The corresponding values for `COc1ccc(Cl)c(N2CC(C)(C)N(C[C@H](N)[C@@H](O)C[C@H](C(=O)NCC(C)(C)C(N)=O)C(C)C)CC2=O)c1` are 2.4 nM and 33 nM.
`CCCCNC(=O)[C@@H](C[C@H](O)[C@@H](N)CN1CC(=O)N(c2ccccc2Cl)CC1(C)C)C(C)C`: the IC50 stood at 1 nM against Renin [1] and 9 nM on Renin [2]. Further, in [3], the remaining at 0.5 h, 1 µM is 39.2%.
For `CC[C@H](C)CNC(=O)[C@@H](C[C@H](O)[C@@H](N)CN1CC(=O)N(c2ccccc2Cl)CC1(C)C)C(C)C`, the values for the IC50 against Renin [1] and against Renin [2] were 1 nM and 2 nM, respectively. The remaining at 0.5 h, 1 µM in [3] stood at 8.4%.
The corresponding values for `CC(C)[C@H](C[C@H](O)[C@@H](N)CN1CC(=O)N(c2ccccc2Cl)CC1(C)C)C(=O)NC1CCCCC1` are 1 nM, 11 nM and 17.5%.
Regarding `CCCCNC(=O)[C@@H](C[C@H](O)[C@@H](N)CN1CC(=O)N(c2cc(F)ccc2Cl)CC1(C)C)C(C)C.O=C(O)/C=C/C(=O)O`, the IC50 against Renin [1] amounted to 2 nM; against Renin [2] it was 25 nM. Besides, in data set [3], the remaining at 0.5 h, 1 µM came to 52.2%. In [4], this compound had a bioavailability of 18.5%. In addition, the highest level in data set [5] (Cmax) was 576 ng/mL. In data set [6], this compound registered a clearance of 14.7 mL/min/kg. In addition, in [7], the Vd was determined as 16.3 L/kg. For the same compound, the half-life in [8] is 10.8 h. Also, in data set [9], the AUC(0-t) at 24 h was 2110 ng·h/mL.
For the compound `CC[C@H](C)CNC(=O)[C@@H](C[C@H](O)[C@@H](N)CN1CC(=O)N(c2cc(F)ccc2Cl)CC1(C)C)C(C)C`, the values for the half-inhibitory concentration (IC50) at Renin [1] and on Renin [2] were 1.4 nM and 8 nM, respectively. Moreover, the remaining at 0.5 h, 1 µM in data set [3] turned out to be 1.9%.
The corresponding values for `CC(C)[C@H](C[C@H](O)[C@@H](N)CN1CC(=O)N(c2cc(F)ccc2Cl)CC1(C)C)C(=O)NC1CCCCC1` are 1.9 nM, 5 nM and 38%.
For `COCCCOc1ccccc1C1CCN(CC(N)C(O)CC(C(=O)NCC(C)(C)C(N)=O)C(C)C)CC1` (racemic), the half-inhibitory concentration (IC50) turned out to be 370 nM on Renin [1] and 12500 nM on Renin [2].
At Renin [2], `COCCCOc1ccccc1N1CCN(CC(N)C(O)CC(C(=O)NCC(C)(C)C(N)=O)C(C)C)CC1=O` (racemic) registered an IC50 of 2800 nM.
Regarding `COCCCOc1cccc(N2CCN(CC(N)C(O)CC(C(=O)NCC(C)(C)C(N)=O)C(C)C)CC2=O)c1` (racemic), the half-inhibitory concentration (IC50) against Renin [1] stood at 400 nM; at Renin [2], 3000 nM.
The corresponding values for `COCCCOc1ccccc1N1CC(C)(C)N(CC(N)C(O)CC(C(=O)NCC(C)(C)C(N)=O)C(C)C)CC1=O` (racemic) are 3.3 nM and 10 nM.
Turning to `COCCCOc1ccccc1N1CCN(CC(N)C(O)CC(C(=O)NCC(C)(C)C(N)=O)C(C)C)C(C)(C)C1=O` (racemic), the IC50 on Renin [1] turned out to be 170 nM; at Renin [2] it was 875 nM.

In general, IC50 refers to the concentration that inhibits the measured activity by half. For orientation: bioavailability means dose-corrected exposure relative to a reference, in per cent. By Cmax is commonly meant the highest concentration seen after dosing. By clearance is commonly meant the volume of plasma or blood freed of the substance per unit of time. The half-life is the time needed for the level to fall by half in the phase considered. The term AUC(0-t) denotes the area under the concentration-time curve up to a stated or last time point.
